Screening results deposited in PubChem by several laboratories.
FAS-TE inh: FAS thioesterase (human) inhibition; inhibition, % at 15 µM; recombinant FAS-TE, OMFH fluorogenic substrate, fluorescence endpoint; 360,000 tested, 0.67% active; P49327;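 active = compounds whose normalised, plate-corrected inhibition of enzyme fluorescence in the single-dose primary screen is 50% or more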;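 note: 0% = DMSO with enzyme and 100% = substrate without enzyme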
GRIN3A LBD mod: modulates the human NR3A ligand-binding domain; Tm shift relative to glycine control, % at 25 µM; AID 1259313; 340,000 tested, 2.5% active; NR3A LBD differential scanning fluorimetry, Tm shift; 0% = protein alone, 100% = glycine-bound protein;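 active = melting temperature shift of at least 10% of the positive control shift, at one fixed dose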
Arr AP2 block: human beta-arrestin and AP2 interaction inhibition. inhibition, % at 10 µM. 340,000 tested, 0.31% active. FITC-arrestin peptide / GST-AP2 beads, flow cytometry; AP2 beta2 appendage carries R879A mutation;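 active = inhibition above a set limit, near 3 SD of compounds lacking own fluorescence, cut at about 54% in these data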;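 note: plate controls were DMSO wells for no effect and 5 µM unlabelled arrestin peptide for full effect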
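Test system: GST-tagged AP2 beta2-adaptin appendage (R879A) on 4 µm glutathione beads; also added: fluorescein-tagged arrestin peptide at 50 nM final; timing: 12 min plus 1 h, RT; signal: flow cytometry, FL1 (488/535 nm); read-out: percent drop in bead-associated FITC signal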
SENP1 FRET inh: SENP1 (human) catalytic domain inhibition; Q9P0U3; recombinant SENP1 catalytic domain, CyPet-SUMO1-YPet FRET cleavage; inhibition, % at 10 µM; 360,000 tested, 0.21% active; AID 624204;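 active = inhibition at least 30% at 10 µM, raw YFP signal under a set limit, fluorescence ratio 0.5 to 1.5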;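 note: 0% = enzyme with DMSO and 100% = no enzyme wells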
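Compound: 10 µM single point, 0.5% DMSO; Test system: hSENP1 catalytic domain, recombinant; Timing: 50 min reaction at room temperature; Technique: FRET, CFP and YFP emission; Control set: no-enzyme wells low, DMSO-plus-enzyme wells high control.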
Cardio protect: protects H9c2 cardiomyocytes from peroxide injury | H2O2 injury protection, ATPLite, 2 h | 360,000 tested, 0.63% active | protection from H2O2 cell death, % at 20 µM;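 active = compounds giving at least 50% protection of heart cells from peroxide-induced death in the single-dose screen, raw or plate-pattern-corrected value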;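 note: 0% = DMSO wells with peroxide and 100% = DMSO wells without peroxide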
hiPSC survival: hiPSC single-cell survival enhancement | ATPlite luminescence; 100% = ROCK inhibitor wells, 0% = DMSO | survival enhancement, % at 20 µM | 360,000 tested, 0.044% active | AID 602274; in the data active = survival enhancement above about 18%;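 note: cells exposed to compounds for 16 hours before the ATP read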
FAS-TE conf: FAS thioesterase (human) inhibition, confirmation | shares compounds with FAS-TE inh | 2,300 tested, 45% active | inhibition, % at 15 µM | recombinant FAS-TE, OMFH fluorogenic substrate, fluorescence;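 active = compounds inhibiting the enzyme by at least 50% at 15 µM in any one of the replicates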;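 note: 0% = enzyme with DMSO only and 100% = wells lacking enzyme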
An asterisk follows results filed as active; . = no result given. Only some compounds are listed: those with a hit (about 4% of all), similar ones and a draw of the others.

SMILES	FAS-TE inh	GRIN3A LBD mod	Arr AP2 block	SENP1 FRET inh	Cardio protect	hiPSC survival	FAS-TE conf
O=C(c1cccc(S(=O)(=O)N2CCCC2)c1)c1cccc(S(=O)(=O)N2CCCC2)c1	54*	-1	2	1	-25	-2	48*
COc1ccc([C@H]2CC(=O)C=C(c3ccc(Cl)c(C(F)(F)F)c3)C2)cc1	54*	-19	0	-2	-13	-3	-1
N#C/C(C(N)=O)=c1/ccc2c(c1)N1C3=C(CCCC3)CC3CCCCC31N=2 (centres undefined)	.	2	.	.	.	.	.
O=C(COc1ccc([N+](=O)[O-])cc1)Nc1ccc2c(c1)CCC2	58*	-10	-5	7	-8	5	63*
COc1cc(NC(=O)[C@H]2O[C@@H](n3ccc(N)nc3=O)[C@H](O)[C@@H]2O)cc(OC)c1OC	-8	.	.	0	12	2	.
Cc1ccc(C(=O)CN(CCCC(N)=O)S(=O)(=O)c2ccc([N+](=O)[O-])cc2)cc1	68*	1	-4	-1	-3	-2	52*
O=C(NC1CCCCC1)N(c1ccccc1)c1nnc(-c2cccc([N+](=O)[O-])c2)s1	70*	.	.	-3	-3	5	63*
CCOC(=O)c1c(NC(=O)CSc2nc3cccnc3n2C)sc(C(C)=O)c1C	80*	-1	-2	18	-16	-1	45
Cc1ccc(C2=NN(C(=O)CCC(=O)O)C(c3cccc([N+](=O)[O-])c3)C2)cc1 (centres undefined)	-1	-2	-2	1	3	1	.
CC(=O)c1ccc(NC(=O)C2CC2c2ccccc2)cc1 (centres undefined)	9	1	-8	3	1	0	.
Cc1ccc(N(CC(=O)NC(C)C)C(=O)CCC(=O)Nc2ccccn2)c(C)c1	-3	.	.	2	10	0	.
CCOC(=O)c1c(CSC(=N)N)n(-c2ccc(Br)cc2)c2cc(Br)c(OC(C)=O)cc12	-179	-4	-5	3	-8	-3	.
Nc1ncnc2c1ncn2[C@@H]1O[C@H](C(=O)NCCCN2CCCC2=O)[C@@H](O)[C@H]1O	-8	.	.	-1	-3	-3	.
Cc1ccc(/C=N\NC(=O)C2CN(S(=O)(=O)c3ccccc3)CCN2S(=O)(=O)c2ccccc2)cc1 (centres undefined)	81*	5	8	2	-4	-1	19
COc1cc2cc(CN(Cc3cccs3)C(=S)Nc3ccc(C)cc3)c(=O)[nH]c2cc1OC	76*	12*	-2	-1	11	0	24
COc1ccc(/C=C(/NC(=O)c2ccc([N+](=O)[O-])cc2)C(=O)NC(C)(C)C)cc1	70*	0	0	1	-3	2	55*
CC(C)c1ccccc1-n1c(SCC(=O)N2CCc3ccccc3C2)nc2ccccc2c1=O	60*	-1	-3	-2	-24	0	23
O=S(=O)(Nc1nc2ccccc2nc1Nc1ccc2c(c1)OCO2)c1ccccc1	5	8	-2	-5	-11	0	.
O=C(CCNC(=O)c1ccc([N+](=O)[O-])cc1)NCC1COc2ccccc2O1 (centres undefined)	42	3	-6	4	-2	0	.
C#CCN(CC(=O)OCC)S(=O)(=O)CCNC1CC1	-4	.	.	-1	3	-1	.
CCCCc1ccc(S(=O)(=O)NC(=O)C2(C)CCN2C(=O)Cc2ccccc2)cc1 (centres undefined)	-7	.	.	0	0	5	.
O=C(CN1CCN(C(=O)CCC(=O)N2CCC(c3ccccc3)=N2)CC1)Nc1cccc(F)c1	-1	.	.	-1	0	-1	.
COc1ccc(/C=C(\NC(=O)c2ccc([N+](=O)[O-])cc2)C(=O)NCCCn2ccnc2)cc1	74*	0	7	0	4	0	81*
O=C(CN1C(=O)c2ccc([N+](=O)[O-])cc2C1=O)NCCC1=CCCCC1	54*	0	-14	2	-2	0	54*
CCOc1cc(/C=N/NC(=O)c2nnn(-c3nonc3N)c2C)ccc1OCc1ccc(C)cc1	-5	.	.	0	9	1	.
